Active and inactive are the calls of the source. No cut-off for these calls is given here.
Tests used:
MGC-803 = assay: Antitumour activity against human MGC803 cells assessed as cell growth inhibition measured after 72 hrs by SRB assay; assay type: functional, cell-based; conditions: MGC-803, 72 h
In short: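 Exponentially growing cells trypsinized, seeded at 5 × 10^4 cells/mL in 96-well plates, cultured overnight, then exposed to compounds for 72 h. Cells fixed with 10% TCA 1 h, stained with SRB 15 min, dye dissolved in Tris-HCl, absorbance read; 50% growth-inhibitory concentration calculated.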

MCF7 [1] = assay: Inhibition of epithelial-mesenchymal transition in human MCF7 cells assessed as increase in ZO-1 expression level at 2 to 10 uM after 48 hrs by Western blot analysis; assay type: functional, cell-based
In short: (§1)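 MCF-7 cells in RPMI 1640 with 10% FBS, 37 °C, 5% CO2, exposed to no drug, 2 or 10 µM for 48 h. RIPA lysates, BCA quantitation, 8% SDS-PAGE, PVDF transfer, primary antibodies overnight 4 °C, secondary 2 h RT, ECL and densitometry for ZO-1, E-cadherin, N-cadherin, vimentin. Mean ± SD of 3 independent tests.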

[2] = Hepatotoxicity in nude mouse xenografted with human MCF7 cells assessed as slight increase in serum alkaline phosphatase level at 22.5 to 45 mg/kg/day, ip administered for 21 days by biochemical automatic analyzer; assay type: toxicity, organism-based; conditions: in vivo, 504 h
GES1 = assay: Cytotoxicity against human GES-1 cells assessed as reduction in cell viability measured after 48 to 72 hrs by MTT assay; assay type: cell-based
In short: (§2)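 Cells seeded at 3 × 10^3 per well in 96-well plates, incubated overnight, then given fresh medium with a range of drug concentrations for 48 h or 72 h. MTT added (final 500 µg/mL) for 4 h, formazan dissolved in DMSO, absorbance at 570 nm; IC50 derived. Mean ± SD of 3 independent tests.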

HUVEC = assay: Antimigratory activity against HUVEC at 2 to 10 uM measured after 24 hrs by transwell assay; assay type: functional, cell-based; conditions: Homo sapiens
In short: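 Cells seeded on upper side of polycarbonate transwell filters in serum-free medium, drug at 0, 2 or 10 µM; complete serum-containing medium in lower chamber as chemoattractant. After 24 h migrated cells fixed in 4% paraformaldehyde 20 min, crystal violet stained 20 min, imaged and counted. Three independent experiments.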

[3] = Toxicity in nude mouse xenografted with human MCF7 cells assessed as increase in body weight at 22.5 to 45 mg/kg/day, ip administered for 21 days; assay type: organism-based; conditions: in vivo, 504 h
In short: (§3)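 Nude mice (male/female, 4–6 weeks) injected subcutaneously in right forelimb with 5 × 10^7 MCF-7 cells in 200 µL saline; at mean tumour 100 mm3 randomized (n = 5/group): saline 0.2 mL/day, 22.5 or 45 mg/kg/day ip for 21 days. Body weight and tumour volume (length × width²/2) every other day; tumours weighed at day 21.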

MCF7 [4] = assay: Inhibition of epithelial-mesenchymal transition in human MCF7 cells assessed as increase in E-cadherin expression level at 2 to 10 uM after 48 hrs by Western blot analysis; assay type: functional, cell-based; in short: as §1
[5] = Solubility of the compound in water; assay type: physicochemical; conditions: buffer
PC-3 = assay: Cytotoxicity against human PC3 cells assessed as reduction in cell viability measured after 48 to 72 hrs by MTT assay; assay type: cell-based; in short: as §2
MDA-MB-231 = assay: Cytotoxicity against human MDA-MB-231 cells assessed as reduction in cell viability measured after 48 to 72 hrs by MTT assay; assay type: cell-based; in short: as §2
MCF7 [6] = assay: Antitumour activity against human MCF7 cells xenografted in nude mouse assessed as decrease in tumour volume at 22.5 to 45 mg/kg/day, ip administered for 21 days; assay type: functional, organism-based; in short: as §3
[7] = Toxicity in nude mouse xenografted with human MCF7 cells assessed as effect on heart morphological changes at 22.5 to 45 mg/kg/day, ip administered for 21 days by HE staining analysis; assay type: organism-based; conditions: in vivo, 504 h

Q: For COc1cc2c(cc1O)CC[C@@H]1[C@@H]2CC[C@]2(C)C(=O)/C(=C/c3ccc(Cl)cc3)C[C@@H]12, which IC50 (MGC-803) is on record?
A: The IC50 was 14.9 µM.

Q: What about the inhibition (MCF7 [1]) of the same compound?
A: Its inhibition is “Active”.

Q: And the Activity [2]?
A: The Activity was “Toxic”.

Q: And the Activity (GES1)?
A: The Activity was “Toxic”.

Q: What about the Activity (HUVEC) of the same compound?
A: The Activity was “Active”.

Q: What about the Activity [3] of the same compound?
A: Its Activity is “Non-Toxic”.

Q: And the inhibition (MCF7 [4])?
A: Its inhibition is “Active”.

Q: And the solubility [5]?
A: The solubility was “Soluble”.

Q: What about the Activity (PC-3) of the same compound?
A: Its Activity is “Toxic”.

Q: What about the IC50 (MDA-MB-231) of the same compound?
A: Its IC50 is 78.6 µM.

Q: What about the inhibition (MCF7 [6]) of the same compound?
A: Its inhibition is “Active”.

Q: What about the Activity [7] of the same compound?
A: The Activity was “Non-Toxic”.

— ChEMBL document CHEMBL4393712, “Discovery of chalcone-modified estradiol analogs as antitumour agents that Inhibit tumour angiogenesis and epithelial to mesenchymal transition” (Eur J Med Chem, 2019)
